Laboratory results reported in ChEMBL document CHEMBL1933058, “5-(2-amino-pyrimidin-4-yl)-1H-pyrrole and 2-(2-amino-pyrimidin-4-yl)-1,5,6,7-tetrahydro-pyrrolo[3,2-c]pyridin-4-one derivatives as new classes of selective and orally available Polo-like kinase 1 inhibitors” (Bioorg Med Chem Lett, 2012).
In brackets after ≈: the same amount, converted by molar mass.

Assays:
[1] = biological target: Serine/threonine-protein kinase PLK1 (Homo sapiens, UniProt P53350); test: Inhibition of PLK1
[2] = biological target: Serine/threonine-protein kinase PLK2 (Homo sapiens, UniProt Q9NYY3); test: Inhibition of PLK2
Serine/threonine-protein kinase PLK2, sequence (Q9NYY3 whole entry): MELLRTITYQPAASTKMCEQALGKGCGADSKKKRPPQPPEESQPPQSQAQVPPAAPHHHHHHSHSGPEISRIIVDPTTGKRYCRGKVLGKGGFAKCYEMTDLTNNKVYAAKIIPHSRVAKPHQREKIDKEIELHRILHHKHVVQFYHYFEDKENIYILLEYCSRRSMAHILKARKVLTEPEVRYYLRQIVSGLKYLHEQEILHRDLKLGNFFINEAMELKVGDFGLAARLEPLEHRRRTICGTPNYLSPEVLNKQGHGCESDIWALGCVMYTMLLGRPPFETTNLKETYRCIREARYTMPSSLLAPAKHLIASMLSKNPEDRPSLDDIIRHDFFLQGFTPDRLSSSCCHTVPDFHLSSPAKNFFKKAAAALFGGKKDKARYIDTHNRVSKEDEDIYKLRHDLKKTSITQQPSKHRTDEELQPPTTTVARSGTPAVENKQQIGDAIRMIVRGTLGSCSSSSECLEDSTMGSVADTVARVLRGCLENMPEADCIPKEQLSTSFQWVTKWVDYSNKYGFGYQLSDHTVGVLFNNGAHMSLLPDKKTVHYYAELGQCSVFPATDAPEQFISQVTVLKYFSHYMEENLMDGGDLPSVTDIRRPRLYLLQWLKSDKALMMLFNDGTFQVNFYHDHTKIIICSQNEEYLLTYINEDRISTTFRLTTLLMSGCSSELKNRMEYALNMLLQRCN

[3] = biological target: Serine/threonine-protein kinase PLK3 (Homo sapiens, UniProt Q9H4B4); test: Inhibition of PLK3
Serine/threonine-protein kinase PLK3, sequence (Q9H4B4 whole entry): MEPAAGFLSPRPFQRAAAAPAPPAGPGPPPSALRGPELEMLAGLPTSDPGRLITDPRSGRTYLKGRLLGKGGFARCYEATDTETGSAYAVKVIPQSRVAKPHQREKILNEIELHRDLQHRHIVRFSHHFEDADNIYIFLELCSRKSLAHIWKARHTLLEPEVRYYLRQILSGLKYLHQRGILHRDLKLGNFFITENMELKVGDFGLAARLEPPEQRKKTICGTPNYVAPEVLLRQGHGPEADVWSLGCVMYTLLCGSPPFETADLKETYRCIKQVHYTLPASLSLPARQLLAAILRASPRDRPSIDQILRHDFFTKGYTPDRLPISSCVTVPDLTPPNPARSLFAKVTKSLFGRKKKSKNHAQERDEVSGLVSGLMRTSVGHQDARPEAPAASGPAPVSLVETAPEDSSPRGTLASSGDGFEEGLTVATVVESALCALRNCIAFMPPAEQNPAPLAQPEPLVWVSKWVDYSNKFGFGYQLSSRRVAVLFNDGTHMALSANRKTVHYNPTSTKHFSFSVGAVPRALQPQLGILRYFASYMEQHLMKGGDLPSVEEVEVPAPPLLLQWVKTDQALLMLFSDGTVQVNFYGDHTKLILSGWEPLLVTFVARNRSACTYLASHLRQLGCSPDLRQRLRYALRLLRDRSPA

[4] = biological target: Cyclin-dependent kinase 2/cyclin A (Homo sapiens, UniProt P24941); test: Inhibition of CDK2/cyclin A; assay type: protein-complex assay
Aurora kinase A = biological target: T1, Aurora kinase A (Homo sapiens, UniProt O14965); test: Inhibition of Aurora-A
T1 sequence (O14965 whole entry): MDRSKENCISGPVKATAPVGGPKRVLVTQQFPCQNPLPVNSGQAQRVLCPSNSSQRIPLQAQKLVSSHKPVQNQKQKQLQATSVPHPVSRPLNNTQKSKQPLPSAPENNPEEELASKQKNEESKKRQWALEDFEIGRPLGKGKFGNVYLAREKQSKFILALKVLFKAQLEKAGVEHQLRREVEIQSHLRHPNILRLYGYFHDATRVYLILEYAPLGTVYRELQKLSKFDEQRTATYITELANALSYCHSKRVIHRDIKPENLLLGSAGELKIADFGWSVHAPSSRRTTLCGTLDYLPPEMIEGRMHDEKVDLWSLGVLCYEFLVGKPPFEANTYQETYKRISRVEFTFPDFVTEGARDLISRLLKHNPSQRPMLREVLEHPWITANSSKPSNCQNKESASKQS

A2780 = test: Antiproliferative activity against human A2780 cells; assay type: functional, cell-based
[5] = Inhibition of CK2
[6] = biological target: Tyrosine-protein kinase ABL1 (Homo sapiens, UniProt P00519); test: Inhibition of c-ABL
[7] = biological target: RAC-alpha serine/threonine-protein kinase (Homo sapiens, UniProt P31749); test: Inhibition of AKT1
Aurora kinase B = Aurora kinase B (Homo sapiens, UniProt Q96GD4); test: Inhibition of Aurora-B
[8] = biological target: Protein-tyrosine kinase 6 (Homo sapiens, UniProt Q13882); test: Inhibition of BRK
Protein-tyrosine kinase 6, sequence (Q13882 whole entry): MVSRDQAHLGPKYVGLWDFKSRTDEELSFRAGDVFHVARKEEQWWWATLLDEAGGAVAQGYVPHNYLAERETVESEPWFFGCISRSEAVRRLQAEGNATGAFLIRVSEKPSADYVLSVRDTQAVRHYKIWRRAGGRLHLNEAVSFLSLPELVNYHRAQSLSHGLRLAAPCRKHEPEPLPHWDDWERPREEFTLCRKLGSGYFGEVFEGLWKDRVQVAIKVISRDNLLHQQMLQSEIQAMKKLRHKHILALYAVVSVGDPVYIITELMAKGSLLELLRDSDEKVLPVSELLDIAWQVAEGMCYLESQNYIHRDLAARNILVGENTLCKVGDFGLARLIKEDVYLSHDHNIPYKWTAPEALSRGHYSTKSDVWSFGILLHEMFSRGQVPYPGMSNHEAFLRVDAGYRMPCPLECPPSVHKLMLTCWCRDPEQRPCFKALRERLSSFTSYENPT

[9] = biological target: Cell division cycle 7-related protein kinase (Homo sapiens, UniProt O00311); test: Inhibition of CDC7
[10] = biological target: Cyclin-dependent kinase 1/cyclin B1 (Homo sapiens, UniProt P06493); test: Inhibition of CDK1/cyclin B; assay type: protein-complex assay
[11] = biological target: Cyclin-dependent kinase 2/cyclin E1 (Homo sapiens, UniProt P24941); test: Inhibition of CDK2/cyclin E; assay type: protein-complex assay
[12] = biological target: Cyclin-dependent kinase 4/cyclin D1 (Homo sapiens, UniProt P11802); test: Inhibition of CDK4/cyclin D1; assay type: protein-complex assay
[13] = biological target: Cyclin-dependent kinase 5 activator 1 (Homo sapiens, UniProt Q15078); test: Inhibition of CDK5/P25
[14] = biological target: Serine/threonine-protein kinase Chk1 (Homo sapiens, UniProt O14757); test: Inhibition of CHK1
[15] = biological target: Epidermal growth factor receptor (Homo sapiens, UniProt P04626+P00533+Q15303+P21860); test: Inhibition of EGFR1; assay type: protein assay
[16] = biological target: Mitogen-activated protein kinase 1 (Homo sapiens, UniProt P28482); test: Inhibition of ERK2
[17] = biological target: Fibroblast growth factor receptor 1 (Homo sapiens, UniProt P11362); test: Inhibition of FGFR1
[18] = biological target: Glycogen synthase kinase-3 beta (Homo sapiens, UniProt P49841); test: Inhibition of GSK3-beta
[19] = biological target: Insulin-like growth factor 1 receptor (Homo sapiens, UniProt P08069); test: Inhibition of IGFR1
[20] = biological target: Inhibitor of nuclear factor kappa-B kinase subunit beta (Homo sapiens, UniProt O14920); test: Inhibition of IKK2
Insulin receptor = Insulin receptor (Homo sapiens, UniProt P06213); test: Inhibition of IR
[21] = biological target: Tyrosine-protein kinase JAK2 (Homo sapiens, UniProt O60674); test: Inhibition of JAK2
[22] = biological target: Mast/stem cell growth factor receptor Kit (Homo sapiens, UniProt P10721); test: Inhibition of KIT
Mast/stem cell growth factor receptor Kit, sequence (P10721 whole entry): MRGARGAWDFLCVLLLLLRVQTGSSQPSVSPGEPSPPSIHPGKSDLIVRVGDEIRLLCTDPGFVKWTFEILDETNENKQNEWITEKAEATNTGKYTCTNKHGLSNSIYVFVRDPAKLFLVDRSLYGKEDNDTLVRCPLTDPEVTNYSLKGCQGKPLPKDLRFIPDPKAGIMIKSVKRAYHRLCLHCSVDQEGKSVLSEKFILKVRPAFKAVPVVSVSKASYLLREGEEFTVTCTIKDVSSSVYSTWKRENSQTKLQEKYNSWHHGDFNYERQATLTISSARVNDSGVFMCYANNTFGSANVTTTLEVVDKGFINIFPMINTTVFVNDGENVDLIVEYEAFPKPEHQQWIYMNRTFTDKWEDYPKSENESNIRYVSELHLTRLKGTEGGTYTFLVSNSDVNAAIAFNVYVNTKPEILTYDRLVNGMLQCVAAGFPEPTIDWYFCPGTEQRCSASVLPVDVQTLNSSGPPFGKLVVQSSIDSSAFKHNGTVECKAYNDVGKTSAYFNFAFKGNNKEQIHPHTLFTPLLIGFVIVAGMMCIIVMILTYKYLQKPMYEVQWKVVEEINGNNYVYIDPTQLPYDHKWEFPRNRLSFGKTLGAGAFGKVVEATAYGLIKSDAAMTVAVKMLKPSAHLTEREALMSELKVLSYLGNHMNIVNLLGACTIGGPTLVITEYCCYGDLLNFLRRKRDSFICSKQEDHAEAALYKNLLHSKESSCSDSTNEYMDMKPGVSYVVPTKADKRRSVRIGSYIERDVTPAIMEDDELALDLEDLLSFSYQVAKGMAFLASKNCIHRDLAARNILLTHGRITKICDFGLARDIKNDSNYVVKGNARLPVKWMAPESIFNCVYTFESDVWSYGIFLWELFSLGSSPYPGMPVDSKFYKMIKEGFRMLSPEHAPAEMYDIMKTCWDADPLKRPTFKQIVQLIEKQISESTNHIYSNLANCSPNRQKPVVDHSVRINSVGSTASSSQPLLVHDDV

[23] = biological target: Tyrosine-protein kinase Lck (Homo sapiens, UniProt P06239); test: Inhibition of LCK
[24] = biological target: MAP kinase-activated protein kinase 2 (Homo sapiens, UniProt P49137); test: Inhibition of MAP-KAPK2
[25] = biological target: Hepatocyte growth factor receptor (Homo sapiens, UniProt P08581); test: Inhibition of MET
[26] = biological target: Serine/threonine-protein kinase 26 (Homo sapiens, UniProt Q9P289); test: Inhibition of MST4
[27] = biological target: Serine/threonine-protein kinase Nek6 (Homo sapiens, UniProt Q9HC98); test: Inhibition of NEK6
[28] = Inhibition of NIM
[29] = biological target: Mitogen-activated protein kinase 14 (Homo sapiens, UniProt Q16539); test: Inhibition of P38alpha
Mitogen-activated protein kinase 14, sequence (Q16539 whole entry): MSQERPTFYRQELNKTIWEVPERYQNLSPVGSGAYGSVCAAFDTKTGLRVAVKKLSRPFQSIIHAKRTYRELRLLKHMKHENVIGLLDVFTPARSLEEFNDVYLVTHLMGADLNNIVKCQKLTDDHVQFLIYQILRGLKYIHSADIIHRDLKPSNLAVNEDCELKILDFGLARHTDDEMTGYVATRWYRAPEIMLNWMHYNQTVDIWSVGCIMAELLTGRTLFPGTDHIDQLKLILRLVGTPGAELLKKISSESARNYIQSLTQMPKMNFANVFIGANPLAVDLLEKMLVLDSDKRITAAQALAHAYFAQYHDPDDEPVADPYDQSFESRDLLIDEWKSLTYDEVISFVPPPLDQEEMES

[30] = biological target: Serine/threonine-protein kinase PAK 4 (Homo sapiens, UniProt O96013); test: Inhibition of PAK4
[31] = Inhibition of PDGFR
[32] = biological target: cAMP-dependent protein kinase catalytic subunit alpha (Homo sapiens, UniProt P17612); test: Inhibition of PKAalpha
[33] = biological target: Protein kinase C beta type (Homo sapiens, UniProt P05771); test: Inhibition of PKCbeta
[34] = biological target: Proto-oncogene tyrosine-protein kinase receptor Ret (Homo sapiens, UniProt P07949); test: Inhibition of RET
Proto-oncogene tyrosine-protein kinase receptor Ret, sequence (P07949 whole entry): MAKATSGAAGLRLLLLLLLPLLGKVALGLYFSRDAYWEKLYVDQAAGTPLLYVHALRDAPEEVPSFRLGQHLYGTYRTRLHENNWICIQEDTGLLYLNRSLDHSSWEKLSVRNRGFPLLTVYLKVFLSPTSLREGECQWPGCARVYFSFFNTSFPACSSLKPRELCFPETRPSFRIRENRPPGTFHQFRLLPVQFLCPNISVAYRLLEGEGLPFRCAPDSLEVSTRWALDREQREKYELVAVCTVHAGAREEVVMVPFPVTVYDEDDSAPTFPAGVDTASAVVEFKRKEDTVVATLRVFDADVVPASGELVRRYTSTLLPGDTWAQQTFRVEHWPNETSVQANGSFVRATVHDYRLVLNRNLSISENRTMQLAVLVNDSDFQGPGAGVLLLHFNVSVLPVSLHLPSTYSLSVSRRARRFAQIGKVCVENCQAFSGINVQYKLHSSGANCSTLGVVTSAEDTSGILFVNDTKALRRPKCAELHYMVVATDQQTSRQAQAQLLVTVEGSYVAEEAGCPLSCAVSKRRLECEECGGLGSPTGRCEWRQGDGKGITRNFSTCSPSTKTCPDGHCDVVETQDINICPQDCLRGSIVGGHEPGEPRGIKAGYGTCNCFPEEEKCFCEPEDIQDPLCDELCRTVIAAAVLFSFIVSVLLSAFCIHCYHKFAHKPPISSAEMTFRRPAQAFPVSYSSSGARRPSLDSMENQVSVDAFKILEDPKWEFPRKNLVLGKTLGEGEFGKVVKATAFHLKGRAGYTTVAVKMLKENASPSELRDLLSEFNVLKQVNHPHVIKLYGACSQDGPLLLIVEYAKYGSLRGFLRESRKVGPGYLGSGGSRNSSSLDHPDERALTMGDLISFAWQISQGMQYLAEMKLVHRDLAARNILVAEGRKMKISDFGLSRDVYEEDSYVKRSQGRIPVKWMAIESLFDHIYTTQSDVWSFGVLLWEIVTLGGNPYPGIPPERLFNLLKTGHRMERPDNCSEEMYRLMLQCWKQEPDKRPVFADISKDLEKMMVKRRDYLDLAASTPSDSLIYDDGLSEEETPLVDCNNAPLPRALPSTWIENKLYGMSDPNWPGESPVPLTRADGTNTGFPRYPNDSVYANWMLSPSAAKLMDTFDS

[35] = Inhibition of SULU1
[36] = biological target: High affinity nerve growth factor receptor (Homo sapiens, UniProt P04629); test: Inhibition of TRKA
[37] = biological target: Vascular endothelial growth factor receptor 2 (Homo sapiens, UniProt P35968); test: Inhibition of VEGFR2
[38] = biological target: Vascular endothelial growth factor receptor 3 (Homo sapiens, UniProt P35916); test: Inhibition of VEGFR3
A-375 = test: Antiproliferative activity against human A375 cells; assay type: functional, cell-based
HCT-116 = test: Antiproliferative activity against human HCT116 cells; assay type: functional, cell-based
LNCaP = test: Antiproliferative activity against human LNCAP cells; assay type: functional, cell-based
MDA-MB-468 = test: Antiproliferative activity against human MDA-MB-468 cells; assay type: functional, cell-based
K562 = test: Antiproliferative activity against human K562 cells; assay type: functional, cell-based
MOLM-13 = test: Antiproliferative activity against human MOLM13 cells; assay type: functional, cell-based
MOLT-4 = test: Antiproliferative activity against human MOLT4 cells; assay type: functional, cell-based
[39] = Antiproliferative activity against human SUP-M2 cells; assay type: functional, cell-based
Caco-2 = test: Apparent permeability across human Caco2 cells; assay type: ADME, cell-based
[40] = Apparent permeability of the compound by PAMPA; assay type: ADME
[41] = Intrinsic clearance in rat hepatocytes at 1 uM; assay type: ADME, cell-based, Liver, Hepatocyte; conditions: read-out: CLH
[42] = Intrinsic clearance in human liver microsomes at 1 uM; assay type: ADME, Microsome; conditions: read-out: CLH
[43] = Solubility of the compound at pH 7; assay type: physicochemical; conditions: buffer
[44] = Tmax in Nu/Nu Balb Harlan mouse at 10 mg/kg, po; assay type: ADME, organism-based; parameters: dose 10 mg/kg, route oral; conditions: in vivo
[45] = AUC (0 to infinity) in Nu/Nu Balb Harlan mouse at 10 mg/kg, iv; assay type: ADME, organism-based; parameters: time infinity, dose 10 mg/kg, route intravenous; conditions: plasma
In short: (§1)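 Male Balb Nu/Nu mice (Harlan) received a single 10 mg/kg intravenous dose, n = 3 animals per study. Vehicle was either trifluoroacetate salt in dextrose or free base in 50% PEG 400/glucosate, depending on compound. Parameters were reported as mean ± standard deviation.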

[46] = Clearance in Nu/Nu Balb Harlan mouse at 10 mg/kg, iv; assay type: ADME, organism-based; parameters: dose 10 mg/kg, route intravenous; conditions: in vivo; in short: as §1
[47] = Volume of distribution at steady state in Nu/Nu Balb Harlan mouse at 10 mg/kg, iv; assay type: ADME, organism-based; parameters: dose 10 mg/kg, route intravenous; conditions: in vivo, read-out: Vdss
[48] = Half life in Nu/Nu Balb Harlan mouse at 10 mg/kg, iv; assay type: ADME, organism-based; parameters: dose 10 mg/kg, route intravenous; conditions: in vivo; in short: as §1
[49] = Cmax in Nu/Nu Balb Harlan mouse at 10 mg/kg, po; assay type: ADME, organism-based; parameters: dose 10 mg/kg, route oral; conditions: in vivo
[50] = AUC (0 to infinity) in Nu/Nu Balb Harlan mouse at 10 mg/kg, po; assay type: ADME, organism-based; parameters: time infinity, dose 10 mg/kg, route oral; conditions: plasma
[51] = Terminal half life in Nu/Nu Balb Harlan mouse at 10 mg/kg, po; assay type: ADME, organism-based; parameters: dose 10 mg/kg, route oral; conditions: in vivo, read-out: beta t1/2 (converted)
[52] = Oral bioavailability in Nu/Nu Balb Harlan mouse at 10 mg/kg; assay type: ADME, organism-based; conditions: in vivo

Serine/threonine-protein kinase PLK1, sequence (P53350 whole entry): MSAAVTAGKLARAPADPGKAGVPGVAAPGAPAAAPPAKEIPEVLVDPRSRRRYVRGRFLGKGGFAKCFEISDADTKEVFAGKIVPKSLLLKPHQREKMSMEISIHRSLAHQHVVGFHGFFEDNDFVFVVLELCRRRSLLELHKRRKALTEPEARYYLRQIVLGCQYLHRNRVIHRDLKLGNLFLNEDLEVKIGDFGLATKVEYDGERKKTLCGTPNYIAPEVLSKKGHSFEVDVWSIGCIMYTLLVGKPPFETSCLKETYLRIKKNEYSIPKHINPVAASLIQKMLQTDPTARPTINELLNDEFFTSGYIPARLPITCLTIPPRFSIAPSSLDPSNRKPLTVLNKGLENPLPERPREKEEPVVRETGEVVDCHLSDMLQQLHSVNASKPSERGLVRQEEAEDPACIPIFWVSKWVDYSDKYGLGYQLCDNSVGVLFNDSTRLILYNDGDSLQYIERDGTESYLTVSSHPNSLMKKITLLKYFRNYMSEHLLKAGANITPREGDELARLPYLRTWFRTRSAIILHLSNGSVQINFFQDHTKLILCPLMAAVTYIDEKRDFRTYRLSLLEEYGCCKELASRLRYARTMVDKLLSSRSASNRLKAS

Question: Which results are given for `CN1CCN(c2ccc(OC(F)(F)F)c(Nc3nccc(-c4cc(C(N)=O)cn4CCO)n3)c2)CC1`?
Answer: IC50 [1]: 151 nM; IC50 [2]: > 10 µM; IC50 [3]: > 10 µM; IC50 [4]: > 10 µM; IC50 (Aurora kinase A): > 10 µM; IC50 (A2780): 2530 nM

Question: Which results are given for `CN1CCN(c2ccc(OC(F)(F)F)c(Nc3nccc(-c4cc(C(N)=O)cn4C)n3)c2)CC1`?
Answer: IC50 [2]: > 10 µM; IC50 [3]: > 10 µM; IC50 [4]: > 10 µM; IC50 (Aurora kinase A): > 10 µM; IC50 (A2780): 360 nM; IC50 [5]: 951 nM; IC50 [6]: > 10 µM; IC50 [7]: > 10 µM; IC50 (Aurora kinase B): > 10 µM; IC50 [8]: > 10 µM; IC50 [9]: > 10 µM; IC50 [10]: > 10 µM; IC50 [11]: > 10 µM; IC50 [12]: > 10 µM; IC50 [13]: > 10 µM; IC50 [14]: > 10 µM; IC50 [15]: > 10 µM; IC50 [16]: > 10 µM; IC50 [17]: > 10 µM; IC50 [18]: > 10 µM; IC50 [19]: > 10 µM; IC50 [20]: > 10 µM; IC50 (Insulin receptor): > 10 µM; IC50 [21]: > 10 µM; IC50 [22]: > 10 µM; IC50 [23]: > 10 µM; IC50 [24]: > 10 µM; IC50 [25]: > 10 µM; IC50 [26]: > 10 µM; IC50 [27]: > 10 µM; IC50 [28]: > 10 µM; IC50 [29]: > 10 µM; IC50 [30]: > 10 µM; IC50 [31]: > 10 µM; IC50 [32]: > 10 µM; IC50 [33]: > 10 µM; IC50 [34]: > 10 µM; IC50 [35]: > 10 µM; IC50 [36]: > 10 µM; IC50 [37]: > 10 µM; IC50 [38]: > 10 µM; IC50 (A-375): 386 nM; IC50 (HCT-116): 520 nM; IC50 (LNCaP): 280 nM; IC50 (MDA-MB-468): 624 nM; IC50 (K562): 590 nM; IC50 (MOLM-13): 201 nM; IC50 (MOLT-4): 253 nM; IC50 [39]: 647 nM; Papp (Caco-2): permeable; Papp [40]: 50 ×10⁻⁶ cm/s; CLint scaled at 1 µM [41]: 408 mL/min/kg; CLint scaled at 1 µM [42]: 14.9 mL/min/kg; solubility [43]: 174 µM (≈ 82.7 µg/mL); Tmax [44]: 30 min

Question: For `CN1CCN(c2ccc(OC(F)(F)F)c(Nc3nccc(-c4cc(C(N)=O)cn4C)n3)c2)CC1.O=C(O)C(F)(F)F`, which AUC(0-inf) [45] is on record?
Answer: Its AUC(0-inf) is 5.41 µM·h.

Question: And the clearance [46]?
Answer: Its clearance is 74.7 mL/min/kg.

Question: And the Vd [47]?
Answer: Its Vd is 2.5 L/kg.

Question: And the half-life [48]?
Answer: Its half-life is 39 min.

Question: And the Cmax [49]?
Answer: The Cmax was 760 nM.

Question: What about the AUC(0-inf) [50] of the same compound?
Answer: The AUC(0-inf) was 1.92 µM·h.

Question: And the half-life [51]?
Answer: Its half-life is 102 min.

Question: And the bioavailability [52]?
Answer: Its bioavailability is 36%.
